This is an account of results in publication PMC4714923 (Biochemistry, 2015).

The target of one experiment is T1, FKBP52 (Homo sapiens, UniProt Q02790).
T1 sequence (Q02790 1-459): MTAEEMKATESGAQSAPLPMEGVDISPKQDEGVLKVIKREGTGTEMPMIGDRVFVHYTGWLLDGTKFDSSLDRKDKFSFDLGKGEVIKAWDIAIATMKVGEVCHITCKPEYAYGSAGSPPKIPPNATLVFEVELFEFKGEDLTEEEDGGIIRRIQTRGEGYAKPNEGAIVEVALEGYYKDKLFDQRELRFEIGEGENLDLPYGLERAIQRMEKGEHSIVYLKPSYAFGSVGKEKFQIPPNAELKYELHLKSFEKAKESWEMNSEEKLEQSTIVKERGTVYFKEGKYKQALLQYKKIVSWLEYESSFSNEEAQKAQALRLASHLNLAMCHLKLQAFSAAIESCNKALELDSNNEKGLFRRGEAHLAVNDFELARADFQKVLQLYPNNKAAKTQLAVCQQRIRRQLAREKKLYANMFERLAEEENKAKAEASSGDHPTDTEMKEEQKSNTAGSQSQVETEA
Briefly: FP binding of C-terminal Hsp70/90 tracers to FKBP52. The conditions noted are these: pH 7.4, full-length FKBP52. The method in brief: (§1)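 Full-length human protein, made in E. coli BL21(DE3) and Ni-NTA purified (DnaJC7 kept its His-tag; Hop and FKBP52 were TEV-cleaved and gel-filtered). Twofold dilutions (0–125 μM final) with 20 nM N-terminal 5-Fam-aminohexanoyl C-terminal Hsp70/90 peptide in 50 mM HEPES, 75 mM NaCl, 0.001% Triton X-100, pH 7.4. 30 min at RT, dark. FP (ex 485/em 530 nm) isotherms. ≥2 runs in triplicate, mean ± SEM.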

For another experiment, the target named is T2, CHIP (Homo sapiens, UniProt Q9UNE7).
T2 sequence (Q9UNE7 1-303): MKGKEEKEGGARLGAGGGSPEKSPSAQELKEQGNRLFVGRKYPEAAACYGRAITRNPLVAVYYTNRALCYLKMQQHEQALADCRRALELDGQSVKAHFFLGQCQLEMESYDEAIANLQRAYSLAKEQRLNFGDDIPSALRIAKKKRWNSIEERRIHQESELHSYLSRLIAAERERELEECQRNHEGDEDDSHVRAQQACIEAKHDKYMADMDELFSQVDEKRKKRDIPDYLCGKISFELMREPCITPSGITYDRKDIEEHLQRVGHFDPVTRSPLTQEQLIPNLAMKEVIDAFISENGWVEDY
Briefly: FP binding of C-terminal Hsp70/90 tracers to CHIP. Conditions: pH 7.4, full-length CHIP.

For a further experiment, the target named is T3, DnaJC7 (Homo sapiens, UniProt Q99615).
T3 sequence (Q99615 1-494): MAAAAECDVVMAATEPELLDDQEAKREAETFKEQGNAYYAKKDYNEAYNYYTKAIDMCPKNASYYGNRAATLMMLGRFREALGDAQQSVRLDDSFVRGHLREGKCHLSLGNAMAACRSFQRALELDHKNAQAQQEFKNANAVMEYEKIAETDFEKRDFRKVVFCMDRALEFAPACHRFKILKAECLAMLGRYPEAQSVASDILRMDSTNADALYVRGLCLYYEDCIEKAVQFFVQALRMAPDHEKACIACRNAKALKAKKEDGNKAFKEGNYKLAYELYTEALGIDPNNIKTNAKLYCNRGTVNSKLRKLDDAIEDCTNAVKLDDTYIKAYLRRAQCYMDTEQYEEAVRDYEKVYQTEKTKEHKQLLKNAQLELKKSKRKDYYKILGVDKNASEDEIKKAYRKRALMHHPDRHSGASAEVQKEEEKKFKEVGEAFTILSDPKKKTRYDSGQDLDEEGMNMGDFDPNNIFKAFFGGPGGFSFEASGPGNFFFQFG
Briefly: FP binding of C-terminal Hsp70/90 tracers to DnaJC7. The conditions noted are these: pH 7.4, full-length DnaJC7. The method in brief: as §1

For another experiment, the target named is Hop (Homo sapiens, UniProt P31948). Briefly: FP binding of C-terminal Hsp70/90 tracers to Hop. The method in brief:
as §1

For a further experiment, the target named is T4, FKBP51 (Homo sapiens, UniProt Q13451).
T4 sequence (Q13451 1-457): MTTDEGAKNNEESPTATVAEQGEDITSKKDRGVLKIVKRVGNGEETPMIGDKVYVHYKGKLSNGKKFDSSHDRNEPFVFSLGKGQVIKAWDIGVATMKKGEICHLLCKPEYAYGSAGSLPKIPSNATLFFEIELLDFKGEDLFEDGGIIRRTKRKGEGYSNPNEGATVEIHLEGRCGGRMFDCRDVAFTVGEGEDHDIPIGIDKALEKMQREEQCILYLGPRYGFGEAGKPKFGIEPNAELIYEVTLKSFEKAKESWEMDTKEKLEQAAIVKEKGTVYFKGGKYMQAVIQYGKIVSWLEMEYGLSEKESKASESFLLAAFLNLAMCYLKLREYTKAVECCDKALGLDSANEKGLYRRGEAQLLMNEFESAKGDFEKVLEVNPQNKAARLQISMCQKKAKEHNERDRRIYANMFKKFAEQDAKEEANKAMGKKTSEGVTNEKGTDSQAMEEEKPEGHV
Briefly: FP binding of C-terminal Hsp70/90 tracers to FKBP51. The conditions noted are these: pH 7.4, full-length FKBP51.

Chain of Hop (P31948 whole entry): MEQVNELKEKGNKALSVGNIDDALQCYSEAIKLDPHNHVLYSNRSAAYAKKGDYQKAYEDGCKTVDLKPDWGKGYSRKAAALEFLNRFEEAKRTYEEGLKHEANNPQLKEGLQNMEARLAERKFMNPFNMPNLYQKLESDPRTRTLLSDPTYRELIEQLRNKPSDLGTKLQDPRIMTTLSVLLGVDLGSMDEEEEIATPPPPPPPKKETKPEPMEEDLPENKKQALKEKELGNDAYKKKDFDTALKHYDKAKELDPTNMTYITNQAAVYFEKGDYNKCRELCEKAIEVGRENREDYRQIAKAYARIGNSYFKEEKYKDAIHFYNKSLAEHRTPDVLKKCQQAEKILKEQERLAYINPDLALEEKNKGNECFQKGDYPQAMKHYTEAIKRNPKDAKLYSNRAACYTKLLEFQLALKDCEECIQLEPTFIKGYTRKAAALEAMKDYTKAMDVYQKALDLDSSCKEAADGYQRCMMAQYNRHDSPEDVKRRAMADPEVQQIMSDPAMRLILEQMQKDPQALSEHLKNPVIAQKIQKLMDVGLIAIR

Consider Fam-DVEEM, for which, on FKBP52, the “binding to FKBP52 (in words)” value is listed as “no affinity”. Moreover, the “binding to CHIP (in words)” value on CHIP is “no affinity”. For the same substance, the “binding to DnaJC7 (in words)” value on DnaJC7 is on record as “no affinity”. Further, on Hop (pH 7.4, full-length Hop), the “binding to Hop (in words)” value is listed as “no affinity”. Moreover, the “binding to FKBP51 (in words)” value at FKBP51 is reported as “no affinity”.

On to Fam-DDTERMEEVD, for which the “binding to FKBP52 (in words)” value on FKBP52 is listed as “unaffected”. Also, the “decrease in affinity versus wt tracer” value at CHIP is “more than 8 fold”. The “binding to DnaJC7 (in words)” value on DnaJC7 was “unaffected”. Besides, on Hop (pH 7.4, pseudophosphorylated tracer), the “enhanced binding versus wt tracer” value was ~ 2 fold. Moreover, the “binding to FKBP51 (in words)” value at FKBP51 is “unaffected”.
